Test results: ChEMBL document CHEMBL1157044, “Synthesis, biological and medicinal significance of S-glycosido-thieno[2,3-d]-pyrimidines as new anti-inflammatory and analgesic agents” (Eur J Med Chem, 2010)

Assays:
Mus musculus [1] = experiment: Analgesic activity in Swiss albino mouse assessed as p-benzoquinone-induced writhing at 100 mg/kg, po administered 60 mins before benzoquinone challenge; type: functional
Outline: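 Mice fasted overnight with water allowed, dosed by gavage with suspension in 0.5% carboxymethyl cellulose; vehicle controls. 60 min later, i.p. 0.1 mL/10 g of 2.5% (v/v) p-benzoquinone in distilled water. Writhes counted individually for 15 min starting 5 min post-injection; % change from vehicle writhing controls, mean ± SEM, two-tailed t-test. Aspirin reference.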

Mus musculus [2] = experiment: Antiinflammatory activity in Swiss albino mouse assessed as inhibition of carrageenan-induced paw edema at 100 mg/kg, po administered 60 mins before carrageenan challenge measured after 90 mins; type: functional
Outline: (§1)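 Mice fasted overnight, gavaged with suspension in 0.5% carboxymethyl cellulose or vehicle. 60 min later, 0.5 mg/25 µL carrageenan in 154 mM saline injected subplantar into right hind paw, saline into left. Right-minus-left footpad thickness by dial gauge every 90 min over 6 h; % inhibition versus control, mean ± SEM, two-tailed t-test. Indometacin reference.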

Mus musculus [3] = experiment: Antiinflammatory activity in Swiss albino mouse assessed as inhibition of carrageenan-induced paw edema at 100 mg/kg, po administered 60 mins before carrageenan challenge measured after 360 mins; type: functional; outline: as §1
Mus musculus [4] = experiment: Toxicity in Swiss albino mouse assessed as gastric ulceration at 100 mg/kg, po; type: organism-based, Stomach; set-up: dose 100 mg/kg, route oral; conditions: in vivo
Outline: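 Mice fasted the day before (water allowed), given 100 mg/kg orally by gavage as suspension in 0.5% carboxymethyl cellulose; vehicle controls. Carrageenan paw oedema followed over 6 h. Immediately after last paw measurement, animals sacrificed under ether anaesthesia, stomachs removed and examined under dissecting microscope; stomach with one or more ulcers scored positive; expressed as ulcerated/total (n=6 per group).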

Mus musculus [5] = experiment: Antiinflammatory activity in Swiss albino mouse assessed as inhibition of carrageenan-induced paw edema at 100 mg/kg, po administered 60 mins before carrageenan challenge measured after 270 mins; type: functional; outline: as §1
Mus musculus [6] = experiment: Antiinflammatory activity in Swiss albino mouse assessed as inhibition of carrageenan-induced paw edema at 100 mg/kg, po administered 60 mins before carrageenan challenge measured after 180 mins; type: functional; outline: as §1

## CC(=O)Oc1ccccc1C(=O)O [ASPIRIN]
Mus musculus [1]
  inhibition in vivo at 100 mg/kg: 51.9%

## CC(=O)OC[C@H]1O[C@@H](Sc2nc3sc(C(C)=O)c(C)c3c(=O)n2N)[C@@H](OC(C)=O)[C@@H]1OC(C)=O
Mus musculus [1]
  inhibition in vivo at 100 mg/kg: 48.8%
Mus musculus [2]
  inhibition in vivo at 100 mg/kg: 28.5%
Mus musculus [3]
  inhibition in vivo at 100 mg/kg: 35.6%
Mus musculus [4]
  Activity: Non-toxic
Mus musculus [5]
  inhibition in vivo at 100 mg/kg: 28.6%
Mus musculus [6]
  inhibition in vivo at 100 mg/kg: 29.8%

## CCOC(=O)c1sc2nc(S[C@@H]3O[C@H](CO)[C@@H](O)[C@@H]3O)n(N)c(=O)c2c1C
Mus musculus [1]
  inhibition in vivo at 100 mg/kg: 53.3%
Mus musculus [2]
  inhibition in vivo at 100 mg/kg: 32.1%
Mus musculus [3]
  inhibition in vivo at 100 mg/kg: 38.9%
Mus musculus [4]
  Activity: Non-toxic
Mus musculus [5]
  inhibition in vivo at 100 mg/kg: 35.9%
Mus musculus [6]
  inhibition in vivo at 100 mg/kg: 35.6%

## CCOC(=O)c1sc2nc(S[C@@H]3O[C@H](COC(C)=O)[C@@H](OC(C)=O)[C@H](OC(C)=O)[C@H]3OC(C)=O)n(N)c(=O)c2c1C
Mus musculus [1]
  inhibition in vivo at 100 mg/kg: 37.9%
Mus musculus [2]
  inhibition in vivo at 100 mg/kg: 13.2%
Mus musculus [3]
  inhibition in vivo at 100 mg/kg: 22.3%
Mus musculus [5]
  inhibition in vivo at 100 mg/kg: 20.3%
Mus musculus [6]
  inhibition in vivo at 100 mg/kg: 14.7%

## CCOC(=O)c1sc2nc(S[C@@H]3O[C@H](COC(C)=O)[C@@H](OC(C)=O)[C@@H]3OC(C)=O)n(N)c(=O)c2c1C
Mus musculus [1]
  inhibition in vivo at 100 mg/kg: 53.3%
Mus musculus [2]
  inhibition in vivo at 100 mg/kg: 32.1%
Mus musculus [3]
  inhibition in vivo at 100 mg/kg: 38.9%
Mus musculus [4]
  Activity: Non-toxic
Mus musculus [5]
  inhibition in vivo at 100 mg/kg: 35.9%
Mus musculus [6]
  inhibition in vivo at 100 mg/kg: 35.6%

## CCOC(=O)c1sc2[nH]c(=S)n(N)c(=O)c2c1C
Mus musculus [1]
  inhibition in vivo at 100 mg/kg: 23.9%
Mus musculus [2]
  inhibition in vivo at 100 mg/kg: 1.2%
Mus musculus [3]
  inhibition in vivo at 100 mg/kg: 8.5%
Mus musculus [4]
  Activity: Non-toxic
Mus musculus [5]
  inhibition in vivo at 100 mg/kg: 8.3%
Mus musculus [6]
  inhibition in vivo at 100 mg/kg: 6.1%

## CC(=O)c1sc2c(c1C)C(=O)N(N)C(S[C@@H]1O[C@H](CO)[C@H](O)[C@H](O)[C@H]1O)N2 (stereo partly drawn)
Mus musculus [1]
  inhibition in vivo at 100 mg/kg: 35.7%
Mus musculus [2]
  inhibition in vivo at 100 mg/kg: 14.4%
Mus musculus [3]
  inhibition in vivo at 100 mg/kg: 20.7%
Mus musculus [5]
  inhibition in vivo at 100 mg/kg: 17.5%
Mus musculus [6]
  inhibition in vivo at 100 mg/kg: 16.6%

## CC(=O)OC[C@H]1O[C@@H](Sc2nc3sc(C(C)=O)c(C)c3c(=O)n2N)[C@H](OC(C)=O)[C@@H](OC(C)=O)[C@H]1OC(C)=O
Mus musculus [1]
  inhibition in vivo at 100 mg/kg: 13.8%
Mus musculus [2]
  inhibition in vivo at 100 mg/kg: 14.9%
Mus musculus [3]
  inhibition in vivo at 100 mg/kg: 13.1%
Mus musculus [5]
  inhibition in vivo at 100 mg/kg: 10.5%
Mus musculus [6]
  inhibition in vivo at 100 mg/kg: 7.8%

## CCOC(=O)c1sc2c(c1C)C(=O)N(N)C(S[C@@H]1O[C@H](CO)[C@@H](O)[C@H](O)[C@H]1O)N2 (stereo partly drawn)
Mus musculus [1]
  inhibition in vivo at 100 mg/kg: 51%
Mus musculus [2]
  inhibition in vivo at 100 mg/kg: 29.7%
Mus musculus [3]
  inhibition in vivo at 100 mg/kg: 34.4%
Mus musculus [5]
  inhibition in vivo at 100 mg/kg: 33.9%
Mus musculus [6]
  inhibition in vivo at 100 mg/kg: 31.2%

## CCOC(=O)c1sc2nc(S[C@@H]3O[C@H](CO)[C@H](O)[C@H](O)[C@H]3O)n(N)c(=O)c2c1C
Mus musculus [4]
  Activity: Non-toxic

## CC(=O)c1sc2[nH]c(=S)n(N)c(=O)c2c1C
Mus musculus [1]
  inhibition in vivo at 100 mg/kg: 35.7%
Mus musculus [2]
  inhibition in vivo at 100 mg/kg: 6.1%
Mus musculus [3]
  inhibition in vivo at 100 mg/kg: 8.5%
Mus musculus [4]
  Activity: Non-toxic
Mus musculus [5]
  inhibition in vivo at 100 mg/kg: 8.3%
Mus musculus [6]
  inhibition in vivo at 100 mg/kg: 7.8%

## CC(=O)OC[C@H]1O[C@@H](Sc2nc3sc(C(C)=O)c(C)c3c(=O)n2N)[C@H](OC(C)=O)[C@@H](OC(C)=O)[C@@H]1OC(C)=O
Mus musculus [1]
  inhibition in vivo at 100 mg/kg: 45.4%
Mus musculus [2]
  inhibition in vivo at 100 mg/kg: 25.7%
Mus musculus [3]
  inhibition in vivo at 100 mg/kg: 34.2%
Mus musculus [4]
  Activity: Non-toxic
Mus musculus [5]
  inhibition in vivo at 100 mg/kg: 29.9%
Mus musculus [6]
  inhibition in vivo at 100 mg/kg: 23.9%

## COc1ccc2c(c1)c(CC(=O)O)c(C)n2C(=O)c1ccc(Cl)cc1 [INDOMETHACIN]
Mus musculus [2]
  inhibition in vivo at 100 mg/kg: 29.5%
Mus musculus [3]
  inhibition in vivo at 100 mg/kg: 42.7%
Mus musculus [5]
  inhibition in vivo at 100 mg/kg: 41.9%
Mus musculus [6]
  inhibition in vivo at 100 mg/kg: 30.6%

## CC(=O)c1sc2nc(S[C@@H]3O[C@H](CO)[C@@H](O)[C@@H]3O)n(N)c(=O)c2c1C
Mus musculus [1]
  inhibition in vivo at 100 mg/kg: 48.8%
Mus musculus [2]
  inhibition in vivo at 100 mg/kg: 28.5%
Mus musculus [3]
  inhibition in vivo at 100 mg/kg: 35.6%
Mus musculus [4]
  Activity: Non-toxic
Mus musculus [5]
  inhibition in vivo at 100 mg/kg: 28.6%
Mus musculus [6]
  inhibition in vivo at 100 mg/kg: 29.8%
